Measured values published in publication PMC3158287 (Nature chemical biology, 2011).
Peptide text beside a SMILES is read from it. * marks the point of attachment. Cbz = O=C(OCc1ccccc1)*

Key:
[1] = biological target: T1, OSBP (Homo sapiens, UniProt P22059); experiment: OSBP protein levels by western blotting; type: cell-based; conditions: HCT-116 cells; 25-OHC 10 μM
T1 sequence (P22059 1-807): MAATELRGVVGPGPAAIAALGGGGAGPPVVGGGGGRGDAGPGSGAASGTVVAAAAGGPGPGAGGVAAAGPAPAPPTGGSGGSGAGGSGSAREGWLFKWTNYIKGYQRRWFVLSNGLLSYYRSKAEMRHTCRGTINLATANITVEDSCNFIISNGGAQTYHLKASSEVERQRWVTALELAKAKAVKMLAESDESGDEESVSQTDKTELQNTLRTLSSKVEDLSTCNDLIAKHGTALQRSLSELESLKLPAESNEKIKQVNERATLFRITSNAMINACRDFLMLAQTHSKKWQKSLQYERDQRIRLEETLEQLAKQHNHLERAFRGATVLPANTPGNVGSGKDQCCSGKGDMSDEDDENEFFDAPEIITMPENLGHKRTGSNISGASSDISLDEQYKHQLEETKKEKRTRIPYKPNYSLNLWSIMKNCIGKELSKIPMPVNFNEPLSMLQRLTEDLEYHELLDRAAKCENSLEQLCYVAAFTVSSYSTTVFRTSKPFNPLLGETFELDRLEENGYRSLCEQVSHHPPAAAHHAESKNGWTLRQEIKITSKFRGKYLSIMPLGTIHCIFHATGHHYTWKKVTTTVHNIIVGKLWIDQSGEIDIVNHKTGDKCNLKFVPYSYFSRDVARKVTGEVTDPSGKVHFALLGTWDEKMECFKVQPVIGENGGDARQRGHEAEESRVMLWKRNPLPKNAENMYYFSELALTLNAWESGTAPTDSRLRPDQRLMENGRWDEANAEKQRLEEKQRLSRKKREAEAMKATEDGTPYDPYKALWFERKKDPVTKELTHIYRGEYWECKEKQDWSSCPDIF
Method in brief: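 HCT-116 cells were treated with test compound at 50 nM or 10 nM over a time course including 24 h. Some samples also received proteasome inhibitor MG-132 or lactacystin. OSBP was measured by western blotting with polyclonal rabbit anti-OSBP (N-terminus) antibody. Data are n = 3, compared with vehicle-treated cells by two-tailed Student's t-test.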

[2] = tested on: HCT-116 cells; experiment: Suppression of antiproliferative activity by 25-OHC coadministration; type: cell-based, human; conditions: HCT-116 and HeLa cell lines
Method in brief: (§1)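 HCT-116 p21+/+ and p21−/− cells were seeded in 96-well plates and rested 24 h. A time-zero plate was read with CellTiter-Blue (resazurin) after 90 min at 37 °C, fluorescence 544 nm ex / 590 nm em. Serially diluted test compound was added as 4× solution. Viability was re-read at 48 h and GI50 derived. For coadministration, 10 μM 25-OHC was added with test compound at 250 nM or 10 nM.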

[3] = tested on: human cancer cell lines; conditions: cited from earlier work
[4] = biological target: T1, OSBP; experiment: OSBP localization by immunofluorescence microscopy, HCT-116; type: cell-based; conditions: HCT-116 cells, 4 h; 5 μM schweinfurthin A, 10 nM OSW-1, 20 nM cephalostatin 1
Method in brief: (§2)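 Cells on coverslips were grown 72 h, then given test compound or vehicle (4 h for HCT-116). They were fixed 10 min in 3.7% formaldehyde/PBS and permeabilised 5 min in 0.5% Triton X-100. Blocking used Image-iT FX, then 1% BSA/PBS. Rabbit anti-OSBP (N-terminus) and mouse anti-p230 were applied overnight at 4 °C, then Alexa Fluor secondaries for 60 min with Hoechst 33258. Imaging was by confocal microscopy.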

[5] = biological target: T2, OSBP-Myc-His (Homo sapiens, UniProt P22059); experiment: [3H]25-OHC charcoal-dextran binding assay, wild-type OSBP-Myc-His
T2 sequence (P22059 1-807): T1 sequence (P22059 1-807)

[6] = biological target: T3, ORP4L-Myc-His (Homo sapiens, UniProt Q969R2); experiment: [3H]25-OHC charcoal-dextran binding assay, ORP4L-Myc-His
T3 sequence (Q969R2 1-916): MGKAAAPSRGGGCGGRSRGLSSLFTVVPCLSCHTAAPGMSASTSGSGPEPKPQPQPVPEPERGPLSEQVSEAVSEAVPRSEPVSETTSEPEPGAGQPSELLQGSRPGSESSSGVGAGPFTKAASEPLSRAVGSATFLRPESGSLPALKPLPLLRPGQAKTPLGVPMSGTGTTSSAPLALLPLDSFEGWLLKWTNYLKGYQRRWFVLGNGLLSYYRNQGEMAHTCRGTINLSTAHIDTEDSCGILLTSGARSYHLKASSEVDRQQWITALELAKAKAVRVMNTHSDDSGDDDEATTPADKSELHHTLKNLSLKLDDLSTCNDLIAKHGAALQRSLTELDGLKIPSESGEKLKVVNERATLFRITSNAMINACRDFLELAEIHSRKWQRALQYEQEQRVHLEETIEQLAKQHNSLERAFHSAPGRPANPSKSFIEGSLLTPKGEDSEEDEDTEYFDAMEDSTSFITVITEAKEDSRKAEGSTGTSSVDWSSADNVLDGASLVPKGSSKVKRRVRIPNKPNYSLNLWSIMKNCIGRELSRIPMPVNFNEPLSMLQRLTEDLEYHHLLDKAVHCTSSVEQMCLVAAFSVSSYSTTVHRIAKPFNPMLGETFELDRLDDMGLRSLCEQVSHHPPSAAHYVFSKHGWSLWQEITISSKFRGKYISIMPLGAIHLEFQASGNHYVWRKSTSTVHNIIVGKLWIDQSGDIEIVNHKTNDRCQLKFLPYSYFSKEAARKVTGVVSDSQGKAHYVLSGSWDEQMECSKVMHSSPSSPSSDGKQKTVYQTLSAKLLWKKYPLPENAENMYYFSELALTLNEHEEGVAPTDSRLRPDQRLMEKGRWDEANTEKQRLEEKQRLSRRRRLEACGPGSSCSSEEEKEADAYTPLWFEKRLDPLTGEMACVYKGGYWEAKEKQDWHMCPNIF

[7] = tested on: HCT-116 p21^−/− cells; experiment: Cell viability assay, HCT-116 p21-/-; type: cell-based, human; conditions: GI50 after 48 h
Method in brief: as §1

[8] = biological target: T1, OSBP; experiment: OSBP localization by immunofluorescence microscopy, A549; type: cell-based; conditions: A549 cells
Method in brief: as §2

[9] = tested on: HCT-116 p21^−/− cells stably transfected with shOSBP or shNT; experiment: OSBP shRNA knockdown and dose-shift experiment; type: cell-based, human; conditions: 72 h
Method in brief: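 HCT-116 p21−/− cells were stably transfected with OSBP-targeting or nontargeting shRNA in the pSIREN-RetroQ vector. […] Values are mean ± s.d. of 3–4 experiments, compared with shNT cells by two-tailed Student's t-test.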

[10] = tested on: HeLa cells overexpressing wild-type OSBP; experiment: Overexpression-viability assay, wild-type OSBP-Myc-His; type: cell-based, human; conditions: 48 h, versus lacZ
[11] = tested on: HeLa cells overexpressing ORP4L; experiment: Overexpression-viability assay, ORP4L-Myc-His; type: cell-based, human; conditions: 48 h, versus lacZ
[12] = tested on: sphingomyelin biosynthesis in CHO-K1 cells; experiment: Sphingomyelin biosynthesis, [3H]serine pulse labeling, CHO-K1; type: cell-based, Chinese hamster

In the case of CC(C)C[C@@H](C=O)NC(=O)[C@H](CC(C)C)NC(=O)[C@H](CC(C)C)NC(=O)OCc1ccccc1 [MG-132, reference compound] (Cbz-Leu-Leu-Leu-aldehyde), the “Effect on OSBP levels (compound alone)” value [1] is reported as “did not affect OSBP concentrations”.

With C[C@H]1CCC/C=C/[C@@H]2C[C@H](O)C[C@H]2[C@H](O)/C=C/C(=O)O1 [brefeldin A, reference compound] the “Effect of 25-OHC coadministration on antiproliferative activity” value [2] was “did not affect”.

For CC(=O)N[C@@H](CSC(=O)[C@]1([C@@H](O)C(C)C)NC(=O)[C@H](C)[C@@H]1O)C(=O)O [lactacystin, reference compound], the “Effect on OSBP levels (compound alone)” value [1] was “did not affect OSBP concentrations”.

In the case of CC1C2C(CC3C4CCC5Cc6nc7c(nc6CC5(C)C4CC(O)C32C)CC2CC(O)C3C4=CC5OC6(CCC(C)(O)CO6)C(C)C5(O)C4(C)C(O)CC3C2(C)C7)OC12CCC(C)(C)O2 (stereo not shown) [ritterazine B], the “GI50 (half-maximal inhibitory concentration)” value [3] is given as “nanomolar range”, the OSBP localization [4] is given as “This effect was also observed” and the Ki [5] is given as 28 ± 4 nM. The Ki [6] was greater than 360 nM and the “p21^−/− selectivity of growth inhibition (HCT-116 p21^−/− versus wild-type)” value [7] was “selectively growth-inhibitory”.

In the case of COc1cc(/C=C/c2cc(O)c(C/C=C(\C)CCC=C(C)C)c(O)c2)cc2c1O[C@]1(C)C[C@@H](O)[C@@H](O)C(C)(C)[C@H]1C2 [schweinfurthin B], the “GI50 (half-maximal inhibitory concentration)” value [3] is listed as “nanomolar range” and the OSBP localization [8] is listed as “perinuclear OSBP staining similar to that seen with 25-OHC”.

In the case of CC(=O)O[C@H]1C(=O)[C@@]2(C)[C@H]([C@H](OC(=O)c3ccccc3)[C@]3(O)C[C@H](OC(=O)[C@H](O)[C@@H](NC(=O)c4ccccc4)c4ccccc4)C(C)=C1C3(C)C)[C@]1(OC(C)=O)CO[C@@H]1C[C@@H]2O [taxol, reference compound], the “Sensitization by OSBP shRNA knockdown (GI50 shift shOSBP vs shNT)” value [9] is reported as “not affected”, the “Desensitization factor by OSBP overexpression (relative GI30)” value [10] is reported as “not affected” and the “Effect of 25-OHC coadministration on antiproliferative activity” value [2] is reported as “did not affect”. The “Desensitization factor by ORP4L overexpression (relative GI30)” value [11] was “not affected” and the “Inhibition of sphingomyelin biosynthesis (control cytotoxic / ER stress agents)” value [12] was “did not occur”.

With C/C=C(/C)C(=O)O[C@H]1C(C)=C2[C@H]([C@@H]1OC(=O)CCCCCCC)[C@@](C)(OC(C)=O)C[C@H](OC(=O)CCC)[C@@]1(O)[C@H]2OC(=O)[C@@]1(C)O [thapsigargin] the “Inhibition of sphingomyelin biosynthesis (control cytotoxic / ER stress agents)” value [12] was “did not occur”.
